{"source": "ChEMBL document CHEMBL1132573", "about": "“Novel antitumor 2-cyanoaziridine-1-carboxamides” (J Med Chem, 1999)", "key": {"[1]": {"assay": "Number of colony forming cells of human ovary tumor showing sensitivity among the 12 colony forming cells tested in vitro at compound concentration of 0.1 uM", "assay_type": "functional, Female gonad", "outline": "(§1)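 Fresh human tumor specimens from patients at the Arizona Cancer Center, run in the human tumor cloning (colony-forming) assay by a standard protocol. Read-out was [3H]thymine uptake by tumor-colony-forming cells.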"}, "A549": {"tested_on": "A549", "assay": "Inhibition of cell growth in (A-549) lung cell line", "assay_type": "functional, cell-based", "settings": "Homo sapiens"}, "[2]": {"assay": "Number of colony forming cells of human lung tumor showing sensitivity among the 2 colony forming cells tested in vitro at compound concentration of 0.1 uM", "assay_type": "functional", "outline": "as §1"}, "[3]": {"assay": "Number of colony forming cells of human melanoma tumor showing sensitivity among the 5 colony forming cells tested in vitro at compound concentration of 0.1 uM", "assay_type": "functional", "outline": "as §1"}, "[4]": {"assay": "Number of colony forming cells of human ovary tumor showing sensitivity among the 11 colony forming cells tested in vitro at compound concentration of 1.0 uM", "assay_type": "functional, Female gonad", "outline": "as §1"}, "Breast carcinoma cell [5]": {"tested_on": "Breast carcinoma cell", "assay": "Number of colony forming cells of human breast tumor showing sensitivity among the 4 colony forming cells tested in vitro at compound concentration of 0.1 uM", "assay_type": "functional", "outline": "as §1"}, "[6]": {"assay": "Number of colony forming cells of human stomach tumor showing sensitivity among the 1 colony forming cells tested in vitro at compound concentration of 0.1 uM", "assay_type": "functional", "outline": "(§2)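 Fresh human tumor specimens, obtained from patients at the Arizona Cancer Center, were tested as tumor-colony-forming cells in the human tumor cloning assay. Sensitivity was scored as a 50% or greater decrease in […] uptake by treated colony-forming cells relative to untreated control colony-forming cells. The value is the count of sensitive specimens among those tested.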"}, "[7]": {"assay": "Number of colony forming cells of human myeloma tumor showing sensitivity among the 3 colony forming cells tested in vitro at compound concentration of 1.0 uM", "assay_type": "functional", "outline": "as §1"}, "RPMI-8226": {"tested_on": "RPMI-8226", "assay": "Inhibition of cell growth in drug sensitive 8226 myeloma cell line", "assay_type": "functional, cell-based", "settings": "Homo sapiens"}, "MCF7 [8]": {"tested_on": "MCF7", "assay": "Inhibition of cell growth in (MCF7 breast) mitox cell line", "assay_type": "functional, cell-based", "settings": "Homo sapiens"}, "WiDr [9]": {"tested_on": "WiDr", "assay": "Inhibition of cell growth in drug sensitive WiDr colon cell line", "assay_type": "functional, cell-based", "settings": "Homo sapiens"}, "Breast carcinoma cell [10]": {"tested_on": "Breast carcinoma cell", "assay": "Number of colony forming cells of human breast tumor showing sensitivity among the 4 colony forming cells tested in vitro at compound concentration of 1.0 uM", "assay_type": "functional", "outline": "as §1"}, "[11]": {"assay": "Number of colony forming cells of human myeloma tumor showing sensitivity among the 3 colony forming cells tested in vitro at compound concentration of 0.1 uM", "assay_type": "functional", "outline": "as §1"}, "[12]": {"assay": "Number of colony forming cells of human lung tumor showing sensitivity among the 2 colony forming cells tested in vitro at compound concentration of 10 uM", "assay_type": "functional", "outline": "as §1"}, "[13]": {"assay": "Number of colony forming cells of human sarcoma tumor showing sensitivity among the 2 colony forming cells tested in vitro at compound concentration of 0.1 uM", "assay_type": "functional", "outline": "as §2"}, "[14]": {"assay": "Number of colony forming cells of human stomach tumor showing sensitivity among the 1 colony forming cells tested in vitro at compound concentration of 1.0 uM", "assay_type": "functional", "outline": "as §2"}, "[15]": {"assay": "Number of colony forming cells of human sarcoma tumor showing sensitivity among the 8 colony forming cells tested in vitro at compound concentration of 10 uM", "assay_type": "functional", "outline": "as §2"}, "[16]": {"assay": "Number of colony forming cells of human stomach tumor showing sensitivity among the 1 colony forming cells tested in vitro at compound concentration of 10 uM", "assay_type": "functional", "outline": "as §2"}, "[17]": {"assay": "Number of colony forming cells of human gynecologic tumor showing sensitivity among the 4 colony forming cells tested in vitro at compound concentration of 10 uM", "assay_type": "functional", "outline": "as §1"}, "[18]": {"assay": "Number of colony forming cells of human sarcoma tumor showing sensitivity among the 8 colony forming cells tested in vitro at compound concentration of 1.0 uM", "assay_type": "functional", "outline": "as §2"}, "[19]": {"assay": "Number of colony forming cells of human myeloma tumor showing sensitivity among the 3 colony forming cells tested in vitro at compound concentration of 10 uM", "assay_type": "functional", "outline": "as §1"}, "[20]": {"assay": "Number of colony forming cells of human melanoma tumor showing sensitivity among the 10 colony forming cells tested in vitro at compound concentration of 10 uM", "assay_type": "functional", "outline": "as §1"}, "[21]": {"assay": "Number of colony forming cells of human melanoma tumor showing sensitivity among the 10 colony forming cells tested in vitro at compound concentration of 1.0 uM", "assay_type": "functional", "outline": "as §1"}, "MCF7 [22]": {"tested_on": "MCF7", "assay": "Inhibition of cell growth in (MCF7 breast) dox cell line", "assay_type": "functional, cell-based", "settings": "Homo sapiens"}, "MCF7 [23]": {"tested_on": "MCF7", "assay": "Inhibition of cell growth in drug sensitive MCF-7 breast cell line", "assay_type": "functional, cell-based", "settings": "Homo sapiens"}, "[24]": {"assay": "Number of colony forming cells of human gynecologic tumor showing sensitivity among the 4 colony forming cells tested in vitro at compound concentration of 1.0 uM", "assay_type": "functional", "outline": "as §1"}, "WiDr [25]": {"tested_on": "WiDr", "assay": "Inhibition of cell growth in drug resistant WiDr colon cell line", "assay_type": "functional, cell-based", "settings": "Homo sapiens"}, "[26]": {"assay": "Number of colony forming cells of human ovary tumor showing sensitivity among the 12 colony forming cells tested in vitro at compound concentration of 10 uM", "assay_type": "functional, Female gonad", "outline": "as §1"}, "[27]": {"assay": "Number of colony forming cells of human gynecologic tumor showing sensitivity among the 4 colony forming cells tested in vitro at compound concentration of 0.1 uM", "assay_type": "functional", "outline": "as §1"}, "[28]": {"assay": "Number of colony forming cells of human lung tumor showing sensitivity among the 2 colony forming cells tested in vitro at compound concentration of 1.0 uM", "assay_type": "functional", "outline": "as §1"}, "Breast carcinoma cell [29]": {"tested_on": "Breast carcinoma cell", "assay": "Number of colony forming cells of human breast tumor showing sensitivity among the 4 colony forming cells tested in vitro at compound concentration of 10 uM", "assay_type": "functional", "outline": "as §1"}}, "note": "pIC50: −log10 of the molar value.", "data": [{"smiles": "N=C1NC(=O)N2CC12", "note": "(stereo unspecified) [IMEXON]", "values": [{"measurement": "Sensitivity", "setting": "[1]", "result": 4}, {"measurement": "pIC50", "setting": "A549", "result": "< 4.14"}, {"measurement": "Sensitivity", "setting": "[2]", "result": 0}, {"measurement": "Sensitivity", "setting": "[3]", "result": 3}, {"measurement": "Sensitivity", "setting": "[4]", "result": 3}, {"measurement": "Sensitivity", "setting": "Breast carcinoma cell [5]", "result": 0}, {"measurement": "Sensitivity", "setting": "[6]", "result": 0}, {"measurement": "Sensitivity", "setting": "[7]", "result": 3}, {"measurement": "pIC50", "setting": "RPMI-8226", "result": 4.77}, {"measurement": "pIC50", "setting": "MCF7 [8]", "result": "< 4.74"}, {"measurement": "pIC50", "setting": "WiDr [9]", "result": "< 4.14"}, {"measurement": "Sensitivity", "setting": "Breast carcinoma cell [10]", "result": 2}, {"measurement": "Sensitivity", "setting": "[11]", "result": 3}, {"measurement": "Sensitivity", "setting": "[12]", "result": 2}, {"measurement": "Sensitivity", "setting": "[13]", "result": 0}, {"measurement": "Sensitivity", "setting": "[14]", "result": 0}, {"measurement": "Sensitivity", "setting": "[15]", "result": 5}, {"measurement": "Sensitivity", "setting": "[16]", "result": 1}, {"measurement": "Sensitivity", "setting": "[17]", "result": 1}, {"measurement": "Sensitivity", "setting": "[18]", "result": 2}, {"measurement": "Sensitivity", "setting": "[19]", "result": 3}, {"measurement": "Sensitivity", "setting": "[20]", "result": 8}, {"measurement": "Sensitivity", "setting": "[21]", "result": 4}, {"measurement": "pIC50", "setting": "MCF7 [22]", "result": "< 4.74"}, {"measurement": "pIC50", "setting": "MCF7 [23]", "result": "< 4.74"}, {"measurement": "Sensitivity", "setting": "[24]", "result": 0}, {"measurement": "pIC50", "setting": "WiDr [25]", "result": "< 4.14"}, {"measurement": "Sensitivity", "setting": "[26]", "result": 8}, {"measurement": "Sensitivity", "setting": "[27]", "result": 0}, {"measurement": "Sensitivity", "setting": "[28]", "result": 0}, {"measurement": "Sensitivity", "setting": "Breast carcinoma cell [29]", "result": 3}]}]}
